Experimental data taken from the RNAGym collection of RNA variant scans (doi:10.1038/s41586-018-0170-7).

B1: tRNA (parent)
chain: GUUCCGUUGGCGUAAUGGUAACGCGUCUCCCUCCUAAGGAGAAGACUGCGGGUUCGAGUCCCGUACGGAACG

Variants of: B1
Assay: yeast fitness, log relative to wild type (ln ratio); higher = fitter; tRNA-Arg(CCU), competitive growth, 37 C, 1 M NaCl
Procedure, shortened: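 A combinatorial tRNA-Arg(CCU) variant library was carried on a HIS3 centromeric plasmid in BY4742 lacking the chromosomal gene, from two independent transformations. Pools grew 4 generations in SC-HIS at 30 °C, then ~6.5 generations (~26.5 h) in SC-HIS 1M NaCl at 37 °C, with three outputs per input. Variants were counted by 125 bp paired-end Illumina sequencing. Fitness is ln of each genotype's generations (OD-scaled log2 output/input frequency, inverse-variance weighted across replicates) over the wild-type's.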

Variant	yeast fitness (ln)
G1A U2G G6U C46U C66U A70G C71U	-0.216
U2C C46U A69G A70U C71U	-0.169
U2C A43C C66U A69G A70G	-0.169
U2C A43C C66U A69G A70U	-0.263
U2C A43C C46U C66U A70G	-0.0311
U2C A43C C46U C66U A70U	-0.0497
U2C C27U C46U C66U A69G C71U	-0.243
U2C A69G	-0.0379
U2C A43C C66A A69G A70G	-0.186
U2C C66A A69G A70U C71U	-0.496
U2C C27U C66U	-0.0757
U2C C46U C66A A70U	0.075
U2C C46U C66A A70G	-0.0556
U2C C27U C66U C71U	-0.177
U2C A43C C66A A70U C71U	-0.275
U2C C27U A43C C66U C71U	-0.311
U2C A69G C71U	-0.158
U2C C71U	-0.101
U2C C46U C71U	-0.069
U2C C27U C46U C66A A69G A70U C71U	-0.387
U2C A43C A70U C71U	-0.102

Variant	yeast fitness (ln)
U2C C27U C46U C66A A69G A70G	-0.227
U2C C27U C46U C66A A69G A70U	-0.114
U2C C27U C66A A69G A70G C71U	-0.142
U2C C46U A69G C71U	-0.131
U2C C66A A70G C71U	-0.196
U2C A43C C46U C66A A69G A70U	-0.0111
U2C A43C C46U C66A A69G A70G	-0.15
U2C A43C C66A A70G C71U	-0.11
U2C G6A A43C C46U C66A A70G C71U	-0.108
G1A U2G G6U C46U C66U C71U	-0.257
U2C C66U A70U C71U	-0.152
U2C C27U A43C C66U A70U	-0.135
U2C C27U A43C C66U A70G	-0.232
U2C C27U A43C A69G A70U C71U	-0.266
U2C C27U C46U A69G A70U C71U	-0.216
U2C C27U A69G A70G	-0.0516
U2C C27U A69G A70U	-0.175
G1A U2G G6U C66U A69G A70G C71U	-0.529
U2C C27U A43C C46U A69G C71U	-0.118
U2C A43C C66U A70U C71U	-0.424
U2C C27U A43C C46U C66A A69G A70G C71U	-0.15

Variant	yeast fitness (ln)
U2C G6A A43C C46U C66U A70G C71U	-0.0112
U2C G6A A43C C66U	-0.121
U2C C46U A69G A70G C71U	-0.0139
U2C C27U A43C C46U C66A	-0.0384
U2C C27U A43C C46U C66U	-0.0652
U2C C46U A70G C71U	-0.00238
U2C C27U C46U C71U	-0.268
U2C C27U A69G C71U	-0.102
U2C C27U A43C C46U C66A A70G	-0.0421
U2C C27U A43C C46U C66A A70U	-0.0988
U2C A43C C46U C66A C71U	-0.1
U2C C27U A43C C66U A69G A70G	-0.332
U2C C27U A43C C66U A69G A70U	-0.439
U2C C27U C66U A69G C71U	-0.303
U2C G6A A43C C66A A70U C71U	-0.261
U2C G6A A43C C46U C66U C71U	-0.0554
G1A U2G G6U C66U A69G C71U	-0.375
U2C C27U A43C A69G A70G C71U	-0.0704
U2C A43C C46U C66U A69G A70U	-0.191
U2C A43C C46U C66U A69G A70G	-0.0788
U2C C27U A43C	-0.0586

Variant	yeast fitness (ln)
U2C G6A A43C C46U	-0.0201
U2C G6A A69G A70G	-0.0526
G1A U2G G6U C46U C71U	-0.251
U2C A70U	-0.0103
U2C A70G	0.00112
U2C C27U C46U C66A C71U	-0.0945
U2C C27U A43C C46U C66A A69G A70U C71U	-0.472
U2C G6A	0.0247
U2C C27U A43C C46U C66A A69G A70U	-0.263
U2C C27U A43C C46U C66A A69G A70G	-0.0542
G1A U2G G6U C66U	-0.203
U2C C27U C46U A69G A70G C71U	-0.0348
U2C G6A A43C C66U A69G A70G	-0.0192
U2C G6A A43C C66U A69G A70U	-0.232
U2C G6A A43C A69G A70U C71U	-0.279
U2C G6A A43C C46U C66U A69G A70G	-0.00874
U2C G6A A43C C46U C66U A69G A70U	-0.3
U2C C66A	0.0749
U2C C66U	-0.207
U2C C46U A70U	0.0104
